What was measured:
Lung [1] = assay: Biodistribution in LPS treated C57BL/6N mouse lung at 50 uCi/110 uL, iv administered 6 hrs […] LPS challenge measured after 1 hr post drug dose; type: ADME, organism-based; conditions: in vivo
Summary of the method: (§1)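 Male C57BL/6N mice, 6-8 weeks; LPS (E. coli O127:B8) in PBS, 10 mg/kg i.v., given 6 h before tracer. HPLC-purified [18F]tracer ~50 μCi in 10% ethanol/saline i.v. via tail vein. Killed at 5 min, 30 min, 1 h or 2 h; tissues weighed and gamma-counted against diluted injectate standards. Reported as %ID/g, mean ± SD, n = 4.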

Brain [2] = assay: Biodistribution in LPS treated C57BL/6N mouse brain at 50 uCi/110 uL, iv administered 6 hrs […] LPS challenge measured after 1 hr post drug dose; type: ADME, organism-based; conditions: in vivo
Summary of the method: (§2)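 Male C57BL/6N mice aged 6-8 weeks received E. coli O127:B8 LPS in PBS, 10 mg/kg i.v., 6 h before tracer. Tracer ~50 μCi in 10% ethanol/saline, i.v. tail vein. Sacrifice was at 5 min, 30 min, 1 h or 2 h post-injection. Organs were weighed and gamma-counted with injectate standards. Data are %ID/g, mean ± SD, n = 4.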

Mus musculus = assay: Biodistribution in LPS treated C57BL/6N mouse at 5 uCi, iv co-administered with nonselective NOS inhibitor 2-amino-4-methylpyridine measured after 1 hr; type: ADME, organism-based; conditions: in vivo
Kidney [3] = assay: Biodistribution in C57BL/6N mouse kidney at 50 uCi/110 uL, iv after 2 hrs; type: ADME, organism-based; conditions: in vivo
Summary of the method: (§3)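 Untreated (control) male C57BL/6N mice aged 6-8 weeks. HPLC-purified tracer, ~50 μCi in 10% ethanol/saline, given i.v. via the tail vein. Mice were sacrificed at 5 min, 30 min, 1 h and 2 h post-injection. Tissues were removed, weighed and gamma-counted against diluted injectate standards. Data are %ID/g, mean ± SD, n = 4.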

Lung [4] = assay: Biodistribution in C57BL/6N mouse lung at 50 uCi/110 uL, iv after 30 mins; type: ADME, organism-based; conditions: in vivo, 0.5 h; summary of the method: as §3
Heart [5] = assay: Biodistribution in C57BL/6N mouse heart at 50 uCi/110 uL, iv after 30 mins; type: ADME, organism-based; conditions: in vivo, 0.5 h; summary of the method: as §3
[6] = Metabolic stability in Sprague-Dawley rat whole blood at 400 uCi after 1 hr; type: ADME, tissue-based; conditions: read-out: Stability
Summary of the method: (§4)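 Heparinized whole blood (5 mL) from a mature male Sprague-Dawley rat incubated with ~400 μCi [18F]tracer at 37 °C for 5 min to 2 h. Aliquots lysed with 3 volumes of ethanol and centrifuged; supernatant and pellet gamma-counted. Supernatant species analysed by silica TLC (ethyl acetate), identified by co-elution with non-radioactive standard.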

Bone [7] = assay: Biodistribution in LPS treated C57BL/6N mouse bone at 50 uCi/110 uL, iv administered 6 hrs […] LPS challenge measured after 2 hrs post drug dose; type: ADME, organism-based, Bone element; conditions: in vivo; summary of the method: as §2
Kidney [8] = assay: Biodistribution in C57BL/6N mouse kidney at 50 uCi/110 uL, iv after 1 hr; type: ADME, organism-based; conditions: in vivo; summary of the method: as §3
Lung [9] = assay: Biodistribution in LPS treated C57BL/6N mouse lung at 50 uCi/110 uL, iv administered 6 hrs […] LPS challenge measured after 5 mins post drug dose; type: ADME, organism-based; conditions: in vivo; summary of the method: as §1
Kidney [10] = assay: Biodistribution in LPS treated C57BL/6N mouse kidney at 50 uCi/110 uL, iv administered 6 hrs […] LPS challenge measured after 30 mins post drug dose; type: ADME, organism-based; conditions: in vivo, 0.5 h; summary of the method: as §1
Bone [11] = assay: Biodistribution in C57BL/6N mouse bone at 50 uCi/110 uL, iv after 5 mins; type: ADME, organism-based, Bone element; conditions: in vivo; summary of the method: as §3
Brain [12] = assay: Biodistribution in C57BL/6N mouse brain at 50 uCi/110 uL, iv after 1 hr; type: ADME, organism-based; conditions: in vivo; summary of the method: as §3
Bone [13] = assay: Biodistribution in LPS treated C57BL/6N mouse bone at 50 uCi/110 uL, iv administered 6 hrs […] LPS challenge measured after 30 mins post drug dose; type: ADME, organism-based, Bone element; conditions: in vivo, 0.5 h; summary of the method: as §2
Brain [14] = assay: Biodistribution in LPS treated C57BL/6N mouse brain at 50 uCi/110 uL, iv administered 6 hrs […] LPS challenge measured after 2 hrs post drug dose; type: ADME, organism-based; conditions: in vivo; summary of the method: as §2
Bone [15] = assay: Biodistribution in LPS treated C57BL/6N mouse bone at 50 uCi/110 uL, iv administered 6 hrs […] LPS challenge measured after 5 mins post drug dose; type: ADME, organism-based, Bone element; conditions: in vivo; summary of the method: as §2
Bone [16] = assay: Biodistribution in C57BL/6N mouse bone at 50 uCi/110 uL, iv after 2 hrs; type: ADME, organism-based, Bone element; conditions: in vivo; summary of the method: as §3
Liver [17] = assay: Biodistribution in C57BL/6N mouse liver at 50 uCi/110 uL, iv after 2 hrs; type: ADME, organism-based; conditions: in vivo; summary of the method: as §3
Blood [18] = assay: Biodistribution in LPS treated C57BL/6N mouse blood at 50 uCi/110 uL, iv administered 6 hrs […] LPS challenge measured after 2 hrs post drug dose; type: ADME, organism-based; conditions: in vivo; summary of the method: as §2
Heart [19] = assay: Biodistribution in C57BL/6N mouse heart at 50 uCi/110 uL, iv after 2 hrs; type: ADME, organism-based; conditions: in vivo; summary of the method: as §3
Kidney [20] = assay: Biodistribution in C57BL/6N mouse kidney at 50 uCi/110 uL, iv after 5 mins; type: ADME, organism-based; conditions: in vivo; summary of the method: as §3
Blood [21] = assay: Biodistribution in C57BL/6N mouse blood at 50 uCi/110 uL, iv after 30 mins; type: ADME, organism-based; conditions: in vivo, 0.5 h; summary of the method: as §3
Liver [22] = assay: Biodistribution in C57BL/6N mouse liver at 50 uCi/110 uL, iv after 5 mins; type: ADME, organism-based; conditions: in vivo; summary of the method: as §3
Blood [23] = assay: Biodistribution in LPS treated C57BL/6N mouse blood at 50 uCi/110 uL, iv administered 6 hrs […] LPS challenge measured after 30 mins post drug dose; type: ADME, organism-based; conditions: in vivo, 0.5 h; summary of the method: as §2
[24] = Metabolic stability in Sprague-Dawley rat whole blood at 400 uCi after 2 hrs; type: ADME, tissue-based; conditions: read-out: Stability; summary of the method: as §4
Muscle tissue [25] = assay: Biodistribution in LPS treated C57BL/6N mouse muscle at 50 uCi/110 uL, iv administered 6 hrs […] LPS challenge measured after 5 mins post drug dose; type: ADME, organism-based; conditions: in vivo; summary of the method: as §1
Muscle tissue [26] = assay: Biodistribution in LPS treated C57BL/6N mouse muscle at 50 uCi/110 uL, iv administered 6 hrs […] LPS challenge measured after 1 hr post drug dose; type: ADME, organism-based; conditions: in vivo; summary of the method: as §1
Bone [27] = assay: Biodistribution in C57BL/6N mouse bone at 50 uCi/110 uL, iv after 1 hr; type: ADME, organism-based, Bone element; conditions: in vivo; summary of the method: as §3
Liver [28] = assay: Biodistribution in LPS treated C57BL/6N mouse liver at 50 uCi/110 uL, iv administered 6 hrs […] LPS challenge measured after 5 mins post drug dose; type: ADME, organism-based; conditions: in vivo; summary of the method: as §1
Heart [29] = assay: Biodistribution in LPS treated C57BL/6N mouse heart at 50 uCi/110 uL, iv administered 6 hrs […] LPS challenge measured after 30 mins post drug dose; type: ADME, organism-based; conditions: in vivo, 0.5 h; summary of the method: as §2
Brain [30] = assay: Biodistribution in C57BL/6N mouse brain at 50 uCi/110 uL, iv after 5 mins; type: ADME, organism-based; conditions: in vivo; summary of the method: as §3
Heart [31] = assay: Biodistribution in LPS treated C57BL/6N mouse heart at 50 uCi/110 uL, iv administered 6 hrs […] LPS challenge measured after 5 mins post drug dose; type: ADME, organism-based; conditions: in vivo; summary of the method: as §2
Lung [32] = assay: Biodistribution in LPS treated C57BL/6N mouse lung at 50 uCi/110 uL, iv administered 6 hrs […] LPS challenge measured after 2 hrs post drug dose; type: ADME, organism-based; conditions: in vivo; summary of the method: as §1
Kidney [33] = assay: Biodistribution in LPS treated C57BL/6N mouse kidney at 50 uCi/110 uL, iv administered 6 hrs […] LPS challenge measured after 1 hr post drug dose; type: ADME, organism-based; conditions: in vivo; summary of the method: as §2
Kidney [34] = assay: Biodistribution in LPS treated C57BL/6N mouse kidney at 50 uCi/[…], iv administered […] measured after 5 mins post drug dose; type: ADME, organism-based; conditions: in vivo; summary of the method: as §1

Structure (SMILES): Cc1cc(N)nc(CC(C)[18F])c1 (stereo not given)
- Drug uptake (Lung [1]): 0.73 % ID/g
- Drug uptake (Brain [2]): 0.19 % ID/g
- Activity (Mus musculus): Not Active
- Drug uptake (Kidney [3]): 0.8 % ID/g
- Drug uptake (Lung [4]): 1.14 % ID/g
- Drug uptake (Heart [5]): 0.6 % ID/g
- remaining at 1 h, 400 uCi [6]: 80%
- Drug uptake (Bone [7]): 3.77 % ID/g
- Drug uptake (Kidney [8]): 2.2 % ID/g
- Drug uptake (Lung [9]): 4.32 % ID/g
- Drug uptake (Kidney [10]): 10.9 % ID/g
- Drug uptake (Bone [11]): 1.52 % ID/g
- Drug uptake (Brain [12]): 0.11 % ID/g
- Drug uptake (Bone [13]): 3.7 % ID/g
- Drug uptake (Brain [14]): 0.07 % ID/g
- Drug uptake (Bone [15]): 1.59 % ID/g
- Drug uptake (Bone [16]): 5.59 % ID/g
- Drug uptake (Liver [17]): 0.74 % ID/g
- Drug uptake (Blood [18]): 0.23 % ID/g
- Drug uptake (Heart [19]): 0.08 % ID/g
- Drug uptake (Kidney [20]): 20.6 % ID/g
- Drug uptake (Blood [21]): 1.22 % ID/g
- Drug uptake (Liver [22]): 33.2 % ID/g
- Drug uptake (Blood [23]): 2.09 % ID/g
- remaining at 2 h, 400 uCi [24]: 75%
- Drug uptake (Muscle tissue [25]): 1.64 % ID/g
- Drug uptake (Muscle tissue [26]): 0.78 % ID/g
- Drug uptake (Bone [27]): 2.57 % ID/g
- Drug uptake (Liver [28]): 24.6 % ID/g
- Drug uptake (Heart [29]): 1.02 % ID/g
- Drug uptake (Brain [30]): 1.6 % ID/g
- Drug uptake (Heart [31]): 2.03 % ID/g
- Drug uptake (Lung [32]): 0.18 % ID/g
- Drug uptake (Kidney [33]): 3.95 % ID/g
- Drug uptake (Kidney [34]): 26.7 % ID/g
